Rows were chosen to be rich in hits. Some 2.6% of all compounds tested hit in one or more screens of this group.
Rev-erbA mod: Rev-erb alpha (human) modulation; P20393; Rev-erbα–FITC-DNA binding, fluorescence polarization, 90 min; activity, % at 10 µM; 370,000 tested, 0.79% active;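 active = activity above about 14%, limit read from the data; passing the limit was not always enough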;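 note: 0% = DMSO wells with 35 nM protein and 100% = DMSO wells with 750 nM protein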
rCAG binder: r(CAG) repeat RNA binding | 370,000 tested, 1.3% active | TO-PRO-1 dye displacement fluorescence | inhibition, % at 3 µM | AID 651821;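 active = inhibition above the plate cutoff, the mean of all test compounds on that plate plus 3 SD, cut at about 35% in these data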;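 note: 0% = DMSO alone and 100% = 100 µM mitoxantrone as full dye displacement; higher means more dye released from RNA so lower well fluorescence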
PG9 binder: small molecules binding HIV-1 gp120 antibody PG9 | TR-FRET gp120-PG9 antibody binding | inhibition, % at 6.7 µM | 360,000 tested, 0.43% active | AID 624416; in the data active = inhibition above about 8.5%
NR2E3 ag-1: agonists of human nuclear receptor NR2E3 | GST-NR2E3/biotin-RetCOR TR-FRET, 1536-well | Q9Y5X4 | inhibition of corepressor binding, % at 4.78 µM | 320,000 tested, 0.12% active;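 active = percent inhibition above the cutoff of mean plus 3 SD of all tested compounds, set per screening campaign, cut at about 20% in these data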;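 note: 0% = DMSO wells and 100% = biotin wells as full block of FRET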
Target sequence (Q9Y5X4 whole entry, looked up): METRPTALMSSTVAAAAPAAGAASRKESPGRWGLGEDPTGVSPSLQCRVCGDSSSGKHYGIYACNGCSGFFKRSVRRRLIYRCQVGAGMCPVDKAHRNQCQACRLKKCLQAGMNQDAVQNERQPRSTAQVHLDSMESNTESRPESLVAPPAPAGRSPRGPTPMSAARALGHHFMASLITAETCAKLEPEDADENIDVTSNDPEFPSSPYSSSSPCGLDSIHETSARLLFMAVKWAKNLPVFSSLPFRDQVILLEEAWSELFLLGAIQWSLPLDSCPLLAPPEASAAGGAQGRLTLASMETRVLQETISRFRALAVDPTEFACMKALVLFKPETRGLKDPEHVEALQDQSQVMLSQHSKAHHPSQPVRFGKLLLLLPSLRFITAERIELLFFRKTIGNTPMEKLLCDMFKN
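Material: NR2E3–RetCOR corepressor complex / Amount: 1.35 nM GST-NR2E3 / Medium: Tris pH 7.5 / Compound: single nominal compound dose of 4.8 µM / Incubation: 5 h at 4 °C / Technique: TR-FRET, Eu(K)-anti-GST donor, streptavidin-D2 acceptor, ex 340, em 617/671 nm / Read-out basis: percent loss of FRET ratio relative to control wells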
NR2E3 ag-2: human photoreceptor-specific nuclear receptor agonism; Q9Y5X4; CHO-S Gal4-NCOR/VP16-NR2E3 two-hybrid, luciferase; inhibition of corepressor binding, % at 3.98 µM; 360,000 tested, 0.35% active; AID 602229;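 active = inhibition above the mean of all tested compounds plus 3 SD, cut at about 70% in these data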;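 note: 0% = DMSO with NR2E3 transfected cells and 100% = cells lacking NR2E3 construct; higher means lower luciferase signal from less NR2E3 corepressor binding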
rCAG binder conf: r(CAG) RNA repeat binding, confirmation; 4,300 tested, 70% active; TO-PRO-1 dye displacement fluorescence; inhibition, % at 3 µM; AID 652065; shares compounds with rCAG binder;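 active = inhibition above a per-plate cutoff, the mean inhibition of sample wells plus 3 SD, cut at about 35% in these data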;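 note: loss of TO-PRO-1 fluorescence as compound displaces dye from 1x1 AA loop RNA; 0% = DMSO only wells and 100% = 100 µM mitoxantrone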
dCAG dye counter: DNA CAG dye complex inhibition counter-screen; 4,300 tested, 94% active; inhibition, % at 3 µM; AID 652068; shares compounds with rCAG binder; d(CAG) DNA oligo TO-PRO-1 dye displacement, fluorescence;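 active = inhibition above its plate's cutoff, the mean test-well inhibition plus 3 SD, cut at about 4.8% in these data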;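 note: 0% = DNA dye mix with DMSO and 100% = 100 µM mitoxantrone; hits displace the dye from DNA and so lower well fluorescence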
* = called active by the depositor; x = no result shown.

SMILES	Rev-erbA mod	rCAG binder	PG9 binder	NR2E3 ag-1	NR2E3 ag-2	rCAG binder conf	dCAG dye counter
CCN(CC(=O)Nc1c(F)cccc1F)C(=O)C1CCCO1 (stereo not given)	-5.9	1.2	-3.2	x	-26.9	x	x
CC(C)c1ccc(OCC(=O)Nc2cccc(C(=O)Nc3ccccc3C(=O)O)c2)cc1	-2.1	82.3*	-0.2	1.9	-6.9	87.7*	63.2*
O=C(COc1ccccc1[N+](=O)[O-])Nc1cccc(C(=O)Nc2ccccc2C(=O)O)c1	-5.6	68.6*	-1.0	4.6	-22.7	79.6*	45.1*
COCC#Cc1cnc2c(c1)C(=O)N([C@@H](C)CO)C[C@H](C)[C@H](CN(C)C(=O)c1ccc3c(c1)OCO3)O2	-0.5	5.5	-0.3	x	x	x	x
Cc1cc(NS(=O)(=O)c2ccc(NC(=O)COc3ccc(Cl)cc3Cl)cc2)no1	-0.6	55.0*	-1.4	3.0	6.3	41.8*	12.1*
CC(C)CCCCCCCCc1cccc(O)c1C(=O)O	-11.2	89.4*	4.0	x	x	86.5*	52.0*
O=C(c1cccs1)N1C[C@@H](n2cc(C3CC3)nn2)[C@H](O)C[C@@H]1c1ccccc1	-0.7	3.1	-0.4	x	-16.0	x	x
Cc1cc(NC(=O)COC(=O)C2CC(=O)N(c3ccccc3)C2)no1 (stereo not given)	-3.8	1.5	-0.8	4.6	9.6	x	x
CCOC(=O)c1cc2sccc2n1CC(=O)N1CCCc2ccccc21	1.5	-9.1	-3.4	-4.4	13.2	x	x
CN1CCN(C2CN(Cc3cn(Cc4cccc(C(F)(F)F)c4)nn3)S(=O)(=O)C2)CC1 (stereo not given)	-6.8	2.2	1.4	x	-12.7	x	x
CCOC(=O)c1csc(NC(=O)Nc2cccc(Cl)c2)n1	7.0	59.2*	0.7	-1.8	2.8	49.8*	28.0*
O=C(CSc1nc2scc(-c3ccccc3)c2c(=O)[nH]1)N1CCOCC1	-2.6	1.1	1.2	4.0	-1.2	x	x
Nc1c(SCCC(=O)O)ccc2c1C(=O)c1ccccc1C2=O	-0.7	36.8*	-13.9	-10.4	-53.6	14.6	2.3
COc1ccc(C(C)(O)c2nc(-c3ccc(F)cc3OC)cs2)cc1 (stereo not given)	6.3	0.0	1.8	x	-9.8	x	x
CN(C)S(=O)(=O)c1cc(C(=O)O)c(NC2CCCCC2)cc1Cl	3.1	44.9*	-2.7	-0.2	4.6	30.8	6.2*
O=C(NC1CCCC1)c1cccc(S(=O)(=O)N2CCOCC2)c1	-3.6	1.3	-1.3	1.0	15.0	x	x
Cc1noc(C)c1C(=O)OCC(=O)Nc1ncc(Cl)c(C)c1Cl	7.9	3.2	-0.7	x	-5.5	x	x
Nc1ncnc2c1ncn2[C@@H]1O[C@H](CN2CCCS2(=O)=O)[C@@H](O)[C@H]1O	1.1	-3.3	0.5	x	-2.7	x	x
COc1ccc([C@H]2CC(=O)C=C(c3ccc(CNC(=O)OC(C)(C)C)cc3)C2)cc1	4.0	-7.2	-0.5	1.0	10.2	x	x
COc1ccc2[nH]c(C(=O)O)c(NS(=O)(=O)c3ccc(C)c(C)c3)c2c1	5.5	43.5*	-0.5	-3.9	-18.5	24.5	5.9*
N=C1S/C(=C\c2ccc(-c3ccccc3C(=O)O)o2)C(=O)N1c1ccc2c(c1)OCO2	1.5	42.3*	-11.6	x	3.3	30.3	10.1*
O=C(O)CCCN1CCC(O[C@@H](c2ccc(Cl)cc2)c2ccccn2)CC1	-10.8	x	x	x	x	x	x
Cc1ccc2nc(COC(=O)c3cnccn3)cc(=O)n2c1	-1.0	3.2	-0.1	x	-18.7	x	x
CCCCc1ccc(S(=O)(=O)NC(=O)C2(C)CCN2C(=O)c2cccc(F)c2)cc1 (stereo not given)	2.1	36.6*	-1.3	x	-7.5	29.7	6.5*
C#CCOc1ccccc1C(=O)NNc1ccc([N+](=O)[O-])cc1[N+](=O)[O-]	-2.3	3.1	-1.5	x	x	x	x
CC1(C(=O)NS(=O)(=O)Cc2cccc(Cl)c2)CCN1C(=O)C/C=C/c1ccccc1 (stereo not given)	-3.9	39.0*	0.3	x	-39.2	35.5*	8.3*
CO[C@H]1C[C@H](O[C@H]2[C@H](C)[C@@H](O[C@@H]3O[C@H](C)C[C@H](N(C)C)[C@H]3O)[C@@H](C)C[C@]3(CO3)C(=O)[C@H](C)[C@@H](O)[C@@H](C)[C@@H](C)OC(=O)[C@@H]2C)O[C@@H](C)[C@@H]1O	2.5	x	x	x	x	x	x

Bioassay records as filed in PubChem BioAssay.
